In ChEMBL document CHEMBL3259569 (J Med Chem, 2014):
Calls of active or inactive are those of the source. The calls are words filed in the database; no cut-off is given here.

Columns and labels:
Histone deacetylase 2 = Histone deacetylase 2 (Homo sapiens, UniProt Q92769)
[1] = Oral bioavailability in ICR mouse at 10 mg/kg by LC-MS/MS analysis; assay type: ADME, organism-based; conditions: in vivo
[2] = AUC (0 to infinity) in ICR mouse at 10 mg/kg, po by LC-MS/MS analysis; assay type: ADME, organism-based; design: time infinity, dose 10 mg/kg, route oral; conditions: plasma
Mus musculus [3] = test: Toxicity in ICR mouse at 400 to 1000 mg/kg, po treated for 7 days measured for 1 week; assay type: organism-based; design: dose 400-1000 mg/kg, route oral; conditions: in vivo, 168 h
Outline: (§1)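 ICR mice fasted overnight, then given vehicle (0.2 mL/20 g) or compound orally at 400, 600 or 1000 mg/kg (n = 10/group) daily for 7 days, then monitored 1 week; weighed daily for 1 week, then twice weekly; 2/10 deaths defines toxic dose.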

HCT-116 [4] = test: Induction of apoptosis in p53 knock down human HCT116 cells assessed as caspase-3 activation at 1 uM after 24 hrs by immunoblotting analysis; assay type: functional, cell-based
KB = test: Cytotoxicity against human KB cells by MTT assay; assay type: functional, cell-based
HCT-116 [5] = test: Induction of apoptosis in human HCT116 cells assessed as PARP cleavage after 24 hrs by Western blotting analysis; assay type: functional, cell-based
Outline: (§2)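 HCT116 cells treated with indicated concentrations for 24 h; lysates probed by Western blot for caspase 3 and PARP cleavage.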

HCT-116 [6] = test: Induction of apoptosis in human HCT116 cells assessed as caspase-3 activation at 3 uM after 24 hrs by Western blotting analysis in presence of Z-VAD-FMK; assay type: functional, cell-based
Outline: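 HCT116 cells treated 24 h with 3 μM compound with or without 20 μM z-VAD-fmk pan-caspase inhibitor; caspase 3 and PARP assessed by Western blot.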

HCT-116 [7] = test: Anticancer activity against human HCT116 cells assessed as disruption of 3-dimensional spheroid structure after 72 hrs by phase-contrast light microscopic analysis; assay type: functional, cell-based
Outline: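 HCT116 cells (4 × 10^3/well) grown 5 days in semisolid GFR-Matrigel/10% FBS-DMEM (1:1) to form 3D spheres, then exposed to compound for 72 h; sphere structure examined by phase-contrast light microscopy.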

HCT-116 [8] = test: Induction of apoptosis in p53 knock down human HCT116 cells assessed as PARP cleavage at 1 uM after 24 hrs by immunoblotting analysis; assay type: functional, cell-based
HCT-116 [9] = test: Antitumor activity against human HCT116 cells xenografted in po dosed nude athymic mouse assessed as tumor growth inhibition after 2 to 16 days; assay type: functional, organism-based
Mus musculus [10] = test: Toxicity in ICR mouse assessed as change in body weight at 400 to 1000 mg/kg, po treated for 7 days measured for 1 week; assay type: organism-based; design: dose 400-1000 mg/kg, route oral; conditions: in vivo, 168 h
Outline: as §1

HCT-116 [11] = test: Induction of apoptosis in human HCT116 cells assessed as caspase-3 activation after 24 hrs by Western blotting analysis; assay type: functional, cell-based
Outline: as §2

[12] = molecular target: T1, Protein deacetylase HDAC6 (Homo sapiens, UniProt Q9UBN7); test: Inhibition of HDAC6 (unknown origin) using RHKK(Ac) (379 to 382) p53 peptide as substrate by fluorescence assay
T1 sequence (Q9UBN7 whole entry): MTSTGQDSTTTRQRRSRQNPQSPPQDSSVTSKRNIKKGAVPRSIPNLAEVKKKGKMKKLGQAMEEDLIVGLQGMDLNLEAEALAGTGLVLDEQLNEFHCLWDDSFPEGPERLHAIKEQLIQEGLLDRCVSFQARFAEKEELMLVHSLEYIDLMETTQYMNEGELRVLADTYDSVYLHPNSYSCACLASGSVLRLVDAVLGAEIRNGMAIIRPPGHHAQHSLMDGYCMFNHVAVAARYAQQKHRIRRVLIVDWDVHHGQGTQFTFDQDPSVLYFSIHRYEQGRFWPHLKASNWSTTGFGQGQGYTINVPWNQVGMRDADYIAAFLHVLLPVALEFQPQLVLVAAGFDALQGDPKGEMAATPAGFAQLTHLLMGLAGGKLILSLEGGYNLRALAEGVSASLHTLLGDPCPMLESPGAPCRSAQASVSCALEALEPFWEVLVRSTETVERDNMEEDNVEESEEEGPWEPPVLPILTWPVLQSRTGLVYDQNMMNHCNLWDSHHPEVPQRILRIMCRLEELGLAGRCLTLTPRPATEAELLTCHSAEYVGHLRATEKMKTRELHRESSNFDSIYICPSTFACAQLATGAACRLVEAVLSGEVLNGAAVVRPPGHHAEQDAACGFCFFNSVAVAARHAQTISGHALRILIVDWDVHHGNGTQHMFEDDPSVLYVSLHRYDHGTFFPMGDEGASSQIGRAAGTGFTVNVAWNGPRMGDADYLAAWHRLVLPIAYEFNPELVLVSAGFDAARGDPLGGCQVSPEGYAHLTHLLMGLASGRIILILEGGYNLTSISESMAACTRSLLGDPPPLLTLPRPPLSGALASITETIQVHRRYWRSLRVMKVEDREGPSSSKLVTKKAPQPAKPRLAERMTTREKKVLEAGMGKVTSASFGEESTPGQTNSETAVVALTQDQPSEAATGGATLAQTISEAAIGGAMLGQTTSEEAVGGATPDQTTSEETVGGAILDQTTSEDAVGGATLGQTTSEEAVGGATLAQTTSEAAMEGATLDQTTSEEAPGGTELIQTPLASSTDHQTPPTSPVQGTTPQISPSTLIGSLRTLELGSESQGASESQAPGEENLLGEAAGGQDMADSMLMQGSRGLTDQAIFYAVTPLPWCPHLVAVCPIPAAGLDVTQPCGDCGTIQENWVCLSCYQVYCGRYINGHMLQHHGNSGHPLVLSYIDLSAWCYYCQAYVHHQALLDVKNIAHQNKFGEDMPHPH

Histone deacetylase 8 = molecular target: T2, Histone deacetylase 8 (Homo sapiens, UniProt Q9BY41); test: Inhibition of HDAC8 (unknown origin) by fluorescence assay
T2 sequence (Q9BY41 whole entry): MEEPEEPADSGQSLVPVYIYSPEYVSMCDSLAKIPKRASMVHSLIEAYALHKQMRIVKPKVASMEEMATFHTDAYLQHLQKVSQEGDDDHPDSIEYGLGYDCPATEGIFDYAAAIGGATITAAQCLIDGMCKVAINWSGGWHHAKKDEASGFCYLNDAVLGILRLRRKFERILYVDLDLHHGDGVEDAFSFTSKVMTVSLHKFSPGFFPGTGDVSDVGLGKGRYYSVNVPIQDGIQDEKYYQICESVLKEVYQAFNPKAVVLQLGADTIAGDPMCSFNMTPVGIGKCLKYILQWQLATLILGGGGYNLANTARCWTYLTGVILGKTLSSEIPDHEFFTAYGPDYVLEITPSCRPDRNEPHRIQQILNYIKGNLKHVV
Outline: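 Run by a contract testing lab. Compounds were dissolved in DMSO and tested in 10-dose IC50 mode, using 3-fold serial dilution starting at 10 μM. IC50 was taken from the dose series.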

PC-3 = test: Cytotoxicity against human PC3 cells by MTT assay; assay type: functional, cell-based
HCT-116 [13] = test: Antitumor activity against human HCT116 cells xenografted in nude athymic mouse assessed as tumor growth inhibition at 100 mg/kg/day, po after 2 to 16 days relative to control; assay type: functional; conditions: read-out: TGI

Sequence of Histone deacetylase 2 (Q92769 whole entry): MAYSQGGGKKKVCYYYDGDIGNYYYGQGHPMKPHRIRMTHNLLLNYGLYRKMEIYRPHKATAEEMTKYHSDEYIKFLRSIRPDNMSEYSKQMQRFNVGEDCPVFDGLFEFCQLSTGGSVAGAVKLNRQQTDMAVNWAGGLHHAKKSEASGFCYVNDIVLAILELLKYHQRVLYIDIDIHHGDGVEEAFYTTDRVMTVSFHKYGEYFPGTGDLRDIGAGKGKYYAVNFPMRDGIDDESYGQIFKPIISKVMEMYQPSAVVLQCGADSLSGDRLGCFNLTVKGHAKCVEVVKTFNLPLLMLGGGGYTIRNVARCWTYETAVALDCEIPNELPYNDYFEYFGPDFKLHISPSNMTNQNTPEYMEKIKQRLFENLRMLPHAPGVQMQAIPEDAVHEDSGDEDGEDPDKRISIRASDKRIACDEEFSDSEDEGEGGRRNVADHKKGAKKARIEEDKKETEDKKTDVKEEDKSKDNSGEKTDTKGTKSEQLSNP

O=C(/C=C/c1cccc(S(=O)(=O)n2ccc3cccnc32)c1)NO
IC50 (Histone deacetylase 2): 1.16 µM
bioavailability [1]: 33%
AUC(0-inf) [2]: 466 ng·h/mL
Activity (Mus musculus [3]): Non-toxic
Activity (HCT-116 [4]): inactive
IC50 (KB): 0.76 µM
Activity (HCT-116 [5]): Dose-dependent effect
Activity (HCT-116 [6]): inactive
Activity (HCT-116 [7]): Dose-dependent effect
Activity (HCT-116 [8]): inactive
TGI (HCT-116 [9]): Dose-dependent effect
Activity (Mus musculus [10]): Non-toxic
Activity (HCT-116 [11]): Dose-dependent effect
IC50 [12]: 0.0052 µM
IC50 (Histone deacetylase 8): 1.39 µM
IC50 (PC-3): 1.63 µM
inhibition in vivo at 100 mg/kg/day (HCT-116 [13]): 66.9%
